Measured values reported in ChEMBL document CHEMBL4699622, “Structural and Functional Study of the Klebsiella pneumoniae VapBC Toxin-Antitoxin System, Including the Development of an Inhibitor That Activates VapC” (J Med Chem, 2020).
The source made the active and inactive calls. The calls are words filed in the database; no cut-off is given here. Residues, ends and D or L forms follow the SMILES beside them.

Columns and labels:
Klebsiella pneumoniae [1] = experiment: Inhibition of Klebsiella pneumoniae MGH78578 N-terminal His6-tagged VapB/C expressed in Escherichia coli BL21(DE3) protein-protein interaction assessed as activation of VapC-mediated RNAase activity at 100 uM measured after 1 hr using fluorophore-labelled RNA by spectrofluorimetric method
Method in brief: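 Peptide (100 μM) was added to purified VapBC complex (10 μM), pretreated with 10 mM EDTA and then 10 mM Mg²⁺. The reaction used 40 U RNase inhibitor, 20 mM HEPES pH 7.5, 400 mM NaCl and 5 pM final fluorophore/quencher RNA. RFU from released VapC was read over 1 h at ex 490/em 520 nm. Mean of three independent replicates ± SD.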

Klebsiella pneumoniae [2] = experiment: Binding affinity to Klebsiella pneumoniae MGH78578 N-terminal His6-tagged VapC expressed in Escherichia coli BL21(DE3) assessed as increase in RNAase activity measured after 1 hr using fluorophore-labelled RNA by spectrofluorimetric method
Method in brief: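 Free VapC (10 μM) was stripped of metals with 10 mM EDTA, then exchanged into purification buffer with 10 mM Mg²⁺. It was incubated without the VapB partner, with 40 U RNase inhibitor, in 20 mM HEPES pH 7.5 and 400 mM NaCl with quenched fluorophore-labelled RNA (5 pM final). Fluorescence was followed for 1 h at ex 490/em 520 nm.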

[3] = Binding affinity to Klebsiella pneumoniae MGH78578 N-terminal His6-tagged VapC expressed in Escherichia coli BL21(DE3) by isothermal titration calorimetry
Method in brief: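 Isothermal titration calorimetry was run at 25 °C with VapC, quantified by A280. Background was subtracted and the data were fitted to a single-site binding model.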

[4] = Inhibition of Klebsiella pneumoniae MGH78578 N-terminal His6-tagged VapB/C expressed in Escherichia coli BL21(DE3) protein-protein interaction assessed as activation of VapC-mediated RNAase activity measured after 1 hr using fluorophore-labelled RNA by spectrofluorimetric method
Method in brief: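 Small molecule (1, 3.16 and 10 μM) was added to 10 μM VapBC complex. The complex was EDTA-stripped and Mg²⁺-reloaded, with 40 U RNase inhibitor, in 20 mM HEPES pH 7.5 and 400 mM NaCl with 5 pM final quenched RNA. RNase fluorescence was monitored for 1 h at ex 490/em 520 nm. Activity was expressed relative to free VapC. Screening was done in triplicate.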

Structure (SMILES)	inhibition (Klebsiella pneumoniae [1])	Activity (Klebsiella pneumoniae [2])	Kd [3] [nM]	IC50 [4] [nM]
CC[C@H](C)[C@H](NC(=O)[C@H](CC(C)C)NC(=O)[C@@H](NC(=O)[C@H](CC(N)=O)NC(=O)[C@@H](NC(=O)[C@@H](N)CC(=O)O)[C@@H](C)O)[C@@H](C)CC)C(=O)N[C@@H](CC(=O)O)C(=O)N[C@@H](CC(C)C)C(=O)N[C@@H](Cc1ccccc1)C(=O)O (H-DTNILIDLF-OH)	Active			
CSCC[C@H](NC(=O)CN)C(=O)N[C@@H](CCC(=O)O)C(=O)N[C@@H](Cc1ccc(O)cc1)C(=O)N[C@@H](CCC(N)=O)C(=O)N[C@@H](CCCNC(=N)N)C(=O)N[C@@H](CCC(N)=O)C(=O)N[C@@H](CC(C)C)C(=O)O (H-GMEYQRQL-OH)	Active	Active	110	
CC[C@H](C)[C@H](NC(=O)[C@H](CC(C)C)NC(=O)[C@@H](NC(=O)[C@H](CC(N)=O)NC(=O)[C@@H](N)[C@@H](C)O)[C@@H](C)CC)C(=O)N[C@@H](CC(=O)O)C(=O)N[C@@H](CC(C)C)C(=O)N[C@@H](Cc1ccccc1)C(=O)N[C@@H](CO)C(=O)O (H-TNILIDLFS-OH)	Active			
CSCC[C@H](NC(=O)CN)C(=O)N[C@@H](CCC(=O)O)C(=O)N[C@@H](Cc1ccc(O)cc1)C(=O)N[C@@H](CCC(N)=O)C(=O)N[C@@H](CCCNC(=N)N)C(=O)N[C@@H](CCC(N)=O)C(=O)N[C@@H](CC(C)C)C(=O)N[C@@H](CCCNC(=N)N)C(=O)N[C@@H](CCCCN)C(=O)O (H-GMEYQRQLRK-OH)		Active		
CSCC[C@H](NC(=O)CN)C(=O)N[C@@H](CCC(=O)O)C(=O)N[C@@H](Cc1ccc(O)cc1)C(=O)N[C@@H](CCC(N)=O)C(=O)N[C@@H](CCCNC(=N)N)C(=O)N[C@@H](CCC(N)=O)C(=O)N[C@@H](CC(C)C)C(=O)N[C@@H](CCCNC(=N)N)C(=O)O (H-GMEYQRQLR-OH)		Active		
CSCC[C@H](NC(=O)CN)C(=O)N[C@@H](CCC(=O)O)C(=O)N[C@@H](C)C(=O)N[C@@H](C)C(=O)N[C@@H](CCCNC(=N)N)C(=O)N[C@@H](CCC(N)=O)C(=O)N[C@@H](CC(C)C)C(=O)O (H-GMEAARQL-OH)		Active		
CSCC[C@H](NC(=O)CN)C(=O)N[C@@H](CCC(=O)O)C(=O)N[C@@H](Cc1ccc(O)cc1)C(=O)N[C@@H](C)C(=O)N[C@@H](CCCNC(=N)N)C(=O)N[C@@H](CCC(N)=O)C(=O)N[C@@H](CC(C)C)C(=O)O (H-GMEYARQL-OH)	Active	Active	150	
CC[C@H](C)[C@H](NC(=O)[C@H](CC(C)C)NC(=O)[C@@H](NC(=O)[C@H](CC(N)=O)NC(=O)[C@@H](NC(=O)[C@@H](N)CC(=O)O)[C@@H](C)O)[C@@H](C)CC)C(=O)N[C@@H](CC(=O)O)C(=O)N[C@@H](CC(C)C)C(=O)N[C@@H](Cc1ccccc1)C(=O)N[C@@H](CO)C(=O)O (H-DTNILIDLFS-OH)	Active			
NC(=O)NC(=O)CCN1CCC(C(=O)c2ccc(O)cc2)CC1		inactive	22	420
CC[C@H](C)[C@H](NC(=O)[C@H](CC(C)C)NC(=O)[C@@H](NC(=O)[C@H](CC(N)=O)NC(=O)[C@@H](N)[C@@H](C)O)[C@@H](C)CC)C(=O)N[C@@H](CC(=O)O)C(=O)N[C@@H](CC(C)C)C(=O)N[C@@H](Cc1ccccc1)C(=O)O (H-TNILIDLF-OH)	Active			
CCC1Oc2cc(S(=O)(=O)N3CCCC(C(=O)Nc4ccc(F)cc4)C3)c(C)cc2NC1=O (configuration not stated)		inactive	22	400
CSCC[C@H](NC(=O)CN)C(=O)N[C@@H](CCC(=O)O)C(=O)N[C@@H](C)C(=O)N[C@@H](CCC(N)=O)C(=O)N[C@@H](CCCNC(=N)N)C(=O)N[C@@H](CCC(N)=O)C(=O)N[C@@H](CC(C)C)C(=O)O (H-GMEAQRQL-OH)	Active	Active	170	
